# Test results: ChEMBL document CHEMBL4261631, “Synthetic thiosemicarbazones as a new class of Mycobacterium tuberculosis protein tyrosine phosphatase A inhibitors” (Bioorg Med Chem, 2018)
# pIC50, pKi: −log10 of the molar value.
# What was measured:
# [1] = target: T1, Tyrosine-protein phosphatase non-receptor type 1 (Homo sapiens, UniProt P18031); assay: Inhibition of recombinant human Ptp1B using p-nitrophenyl phosphate as substrate preincubated for 10 mins followed by substrate addition and measured every minute for 10 mins by UV-VIS spectrophotometric analysis
# T1 sequence (P18031 whole entry): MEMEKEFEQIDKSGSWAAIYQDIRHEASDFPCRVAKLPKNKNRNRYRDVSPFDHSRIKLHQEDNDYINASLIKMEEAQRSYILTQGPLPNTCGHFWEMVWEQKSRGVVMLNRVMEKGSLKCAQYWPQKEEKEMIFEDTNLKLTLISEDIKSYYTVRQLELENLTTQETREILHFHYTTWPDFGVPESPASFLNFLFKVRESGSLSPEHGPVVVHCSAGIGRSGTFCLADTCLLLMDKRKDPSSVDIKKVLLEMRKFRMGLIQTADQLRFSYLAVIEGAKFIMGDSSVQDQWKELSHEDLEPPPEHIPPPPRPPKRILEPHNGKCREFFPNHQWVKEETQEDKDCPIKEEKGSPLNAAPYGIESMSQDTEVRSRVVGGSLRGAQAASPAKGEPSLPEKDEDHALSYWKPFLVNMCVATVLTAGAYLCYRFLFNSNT
# How it was run: (§1)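 Recombinant PTP at PtpB 50 nM, LYP 169 nM, PTP-PEST 205 nM or PTP1B 38 nM, in 20 mM imidazole pH 7.0. Inhibitor (0.5–50 µM, DMSO ≤4% v/v) premixed with enzyme 10 min at 37 °C. Started with 10 mM pNPP. A410 each min for 10 min. Activity from 7 min minus 2 min. IC50 by linear regression. Triplicate.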
# [2] = target: T2, Low molecular weight protein-tyrosine phosphatase A (Mycobacterium tuberculosis, UniProt P9WIA1); assay: Non-competitive inhibition of Mycobacterium tuberculosis PtpA using p-nitrophenyl phosphate as substrate by Michaelis-Menten plot analysis
# T2 sequence (P9WIA1 whole entry): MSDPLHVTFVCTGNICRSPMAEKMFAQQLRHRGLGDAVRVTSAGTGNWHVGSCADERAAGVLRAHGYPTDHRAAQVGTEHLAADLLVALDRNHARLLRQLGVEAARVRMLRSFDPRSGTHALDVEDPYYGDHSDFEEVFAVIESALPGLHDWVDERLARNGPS
# How it was run: (§2)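 Mtb PtpA-catalysed pNPP hydrolysis with pNPP varied 0.2–20 mM at each of three inhibitor concentrations. Rates expressed as specific activity (µmol pNPP min-1 mg-1). Vmax and Km fitted to Michaelis–Menten equation. Ki from non-linear fits to competitive or non-competitive inhibition equation, at least three independent experiments.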
# [3] = target: T3, Phosphotyrosine protein phosphatase (Mycobacterium tuberculosis, UniProt A0A045ISB3); assay: Inhibition of recombinant Mycobacterium tuberculosis PtpB using p-nitrophenyl phosphate as substrate preincubated for 10 mins followed by substrate addition and measured every minute for 10 mins by UV-VIS spectrophotometric analysis; how it was run: as §1
# T3 sequence (A0A045ISB3 whole entry): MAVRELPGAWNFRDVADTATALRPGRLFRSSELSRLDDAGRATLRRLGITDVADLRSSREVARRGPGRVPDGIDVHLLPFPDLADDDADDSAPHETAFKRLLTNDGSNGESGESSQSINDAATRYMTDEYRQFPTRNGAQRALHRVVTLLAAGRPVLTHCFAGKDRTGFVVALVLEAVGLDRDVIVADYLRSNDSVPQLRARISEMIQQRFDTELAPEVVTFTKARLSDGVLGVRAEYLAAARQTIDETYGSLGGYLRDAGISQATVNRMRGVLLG
# [4] = target: T2, Low molecular weight protein-tyrosine phosphatase A; assay: Inhibition of recombinant Mycobacterium tuberculosis PtpA using p-nitrophenyl phosphate as substrate preincubated for 10 mins followed by substrate addition and measured every minute for 10 mins by UV-VIS spectrophotometric analysis
# How it was run: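 Recombinant Mtb PtpA at 50 nM in 20 mM imidazole pH 7.0, premixed with inhibitor (0.5–50 µM, DMSO ≤4% v/v) 10 min at 37 °C. Started with 10 mM pNPP. A410 read each min for 10 min at 37 °C. Residual activity from 7 min minus 2 min absorbance versus no-inhibitor wells. IC50 by linear regression of % inhibition versus concentration. Triplicate, mean ± SD of three experiments.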
# [5] = target: T2, Low molecular weight protein-tyrosine phosphatase A; assay: Competitive inhibition of Mycobacterium tuberculosis PtpA using p-nitrophenyl phosphate as substrate by Michaelis-Menten plot analysis; how it was run: as §2
Structure (SMILES),pIC50 [1],pKi [2],pIC50 [3],pIC50 [4],pKi [5]
S=C(N/N=C/c1ccc(-c2ccccc2)cc1)Nc1cccc2ccccc12,< 4.30,5.25,4.75,5.13,
O=[N+]([O-])c1ccc(/C=N/NC(=S)Nc2cccc3ccccc23)cc1,4.77,5.92,4.74,5.02,
Cc1ccc(NC(=S)N/N=C/c2ccc(-c3cc(C(F)(F)F)ccc3Cl)o2)cc1,4.42,,4.52,5.04,4.92
FC(F)(F)c1ccc(Cl)c(-c2ccc(/C=N/NC(=S)Nc3cccc4ccccc34)o2)c1,5.03,5.77,5.21,5.54,
